Compounds with a hit are over-represented: about 4.3% of the library has one in this group of screens.
OX1R antag-1: OX1R (HCRTR1) antagonists, primary screen, fluorescence, CHO/OX1R cells, Fluo-8 calcium, orexin A; 0.43% of 330,000 active; Fluo-8 calcium fluorescence; inhibition, % at 5 µM; Orexin/Hypocretin receptor type 1 (Homo sapiens), O43613; AID 434989, 2010;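 active means inhibition above its plate's threshold, mean inhibition of all tested compounds on the plate plus 3 SD, cut at about 37% in these data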
CHO parental Ca: ATP-evoked calcium signal inhibitors, parental CHO, primary screen, counter-screen for OX1R antagonist project, cell-based, fluorescence, Fluo-8 calcium dye. parental CHO-K1, ATP-induced calcium, Fluo-8 fluorescence. inhibition, % at 5.6 µM. 0.63% of 330,000 active. AID 463079, 2010;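 active means inhibition above that plate's mean sample inhibition plus 3 SD, cut at about 26% in these data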
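Measured by: calcium-sensitive Fluo-8 fluorescence / Test system: CHO parental line / Controls: ATP-challenged DMSO wells low, unchallenged DMSO wells high / Measure: % inhibition / Compound: single nominal dose of 5.6 µM per compound / Replicates: single well per compound, no replicates / Reagent: ATP as calcium-mobilizing challenge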
GalR3 antagonist: GalR3 antagonists in HEK293 cells, primary screen, cell-based, fluorescence readout; HEK293 GalR3-CNG cAMP membrane potential fluorescence; galR3 body fused to GalR1 C-terminus; inhibition, % at 3 µM; 0.44% of 360,000 active; AID 651719, 2012;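 active means inhibition above the screen-wide average plus 3 SD, cut at about 13% in these data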;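 further: forskolin and galanin both at EC90 stimulate the cells; cAMP rise reported by CNG channel membrane potential dye signal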
Target sequence (O60755 1-299 limits assumed): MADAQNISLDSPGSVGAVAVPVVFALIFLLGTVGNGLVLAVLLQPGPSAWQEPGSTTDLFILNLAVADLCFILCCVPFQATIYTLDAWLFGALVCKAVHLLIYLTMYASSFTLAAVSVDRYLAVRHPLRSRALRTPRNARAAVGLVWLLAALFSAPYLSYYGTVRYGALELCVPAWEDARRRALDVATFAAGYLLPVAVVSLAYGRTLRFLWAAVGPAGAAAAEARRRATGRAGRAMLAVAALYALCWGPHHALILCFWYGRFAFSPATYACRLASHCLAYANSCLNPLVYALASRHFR
TAAR1 antag: human TAAR1 antagonists, primary screen, Fluo-8 calcium fluorescence, CHO RD-HGA16 cells; 1.5% of 360,000 active; Trace amine-associated receptor 1 (Homo sapiens), Q96RJ0; antagonist; AID 624466, 2012; inhibition, % at 3 µM;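 active means inhibition above a per-plate cutoff, the mean inhibition of test compounds on that plate plus 3 SD, cut at about 49% in these data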
Target sequence (Q96RJ0 whole entry, looked up): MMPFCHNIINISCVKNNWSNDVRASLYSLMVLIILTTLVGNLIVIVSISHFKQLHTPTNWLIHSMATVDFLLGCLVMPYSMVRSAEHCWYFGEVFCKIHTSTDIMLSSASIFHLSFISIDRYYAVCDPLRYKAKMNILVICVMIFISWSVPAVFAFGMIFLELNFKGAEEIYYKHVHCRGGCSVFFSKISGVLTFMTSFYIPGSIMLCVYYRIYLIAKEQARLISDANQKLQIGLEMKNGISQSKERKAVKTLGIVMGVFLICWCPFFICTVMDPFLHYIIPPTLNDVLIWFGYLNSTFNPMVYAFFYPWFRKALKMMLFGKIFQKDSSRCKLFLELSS
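test system = CHO RD-HGA16 cells bearing hTAAR1 | replication = singlicate | controls = DMSO-only wells and EC80 β-PEA-stimulated wells | reagent = EC80 β-phenethylamine stimulus | read-out basis = percent inhibition of PEA-evoked calcium signal, max/basal emission ratio | schedule = seeding 17-24 h prior, 75-min 37 °C, 30-min RT dye loading | signal = kinetic Fluo-8 calcium fluorescence measurement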
OX1R antag-2: antagonists of human orexin 1 receptor (OX1R) | inhibition, % at 6.6 µM | AID 485270, 2010 | 1.8% of 330,000 active | OX1R-expressing cells, FRET antagonist read-out; in the data active means inhibition mostly above about 38%, no sharp cut-off; inactive means mostly below about 40%
TAAR1 agonist: human TAAR1 agonists, primary screen, Fluo-8 calcium fluorescence, CHO RD-HGA16 cells | vehicle wells 0%, saturating PEA agonist 100% | AID 624467, 2012 | Trace amine-associated receptor 1 (Homo sapiens), Q96RJ0 | 0.99% of 360,000 active | activation, % at 3 µM;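 active means activation above the mean activation of all test compounds in the run plus 3 SD, cut at about 38% in these data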
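Assay system – CHO-derived RD-HGA16 cells with stable Gα16 and human TAAR1 · Compound dosing – one-point dosing at 3 µM (nominal) · Incubation – 17-24 h seeding, 75 min 37 °C dye, 30 min RT · Measured by – kinetic Fluo-8 calcium fluorescence · Control set – DMSO vehicle as 0%, PEA at EC100 as 100% · Repeats – single well for each compound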
OX1R Fluo8 conf: OX1R (HCRTR1) antagonists, confirmation, fluorescence, CHO/OX1R cells, Fluo-8 calcium, orexin A. shares compounds with OX1R antag-1. orexin A calcium Fluo-8 fluorescence. inhibition, % at 5 µM. 38% of 1,100 active. AID 492963, 2010; in the data active means inhibition above about 29%
CHO Ca triplic: ATP-evoked calcium inhibition in parental CHO, counter-screen for OX1R antagonist project, cell-based, fluorescence, CHO-K1, triplicate. AID 492965, 2010. shares compounds with OX1R antag-1. inhibition, % at 5.6 µM. ATP-induced calcium, Fluo-8 fluorescence. 9.3% of 1,100 active;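 active means inhibition above a per-plate limit, the mean inhibition of that plate's test compounds plus 3 SD, cut at about 25% in these data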
OX1R HTRF confirm: OX1R (HCRTR1) antagonists, confirmation, cell-based, HTRF; shares compounds with OX1R antag-2; OX1R-expressing cells, HTRF antagonist assay; inhibition, % at 6.6 µM; 49% of 1,800 active; in the data active means inhibition above about 55%;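 further: CHO cells expressing OX1R stimulated with orexin A at about EC80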
CHO-K1 HTRF: signal inhibition in parental CHO-K1 cells, counter-screen for OX1R antagonist project, cell-based, HTRF; shares compounds with OX1R antag-2; HTRF counterscreen; inhibition, % at 6.6 µM; 48% of 1,800 active; in the data active means inhibition above about 17%
A number is an active result; 0 = inactive; - = no result shown.

SMILES	OX1R antag-1	CHO parental Ca	GalR3 antagonist	TAAR1 antag	OX1R antag-2	TAAR1 agonist	OX1R Fluo8 conf	CHO Ca triplic	OX1R HTRF confirm	CHO-K1 HTRF
Cc1cc(NCCc2ccc(Cl)cc2)n2ncnc2n1	0	0	0	0	0	0	-	-	-	-
CCN(C(=O)CN1C(=O)NC2(CCc3ccccc32)C1=O)C1CCS(=O)(=O)C1 (stereo not drawn)	0	0	0	0	0	0	-	-	-	-
Cc1ccccc1S(=O)(=O)N1[C@@H](c2ccc(Br)cc2)C(C(=O)O)=CC[C@H]1c1ccc(Cl)cc1	0	0	0	0	0	0	-	-	-	-
Cc1cc(NC(=O)CCC(=O)N(Cc2cccs2)C(C(=O)NC2CCCC2)c2cccnc2)no1 (stereo not drawn)	0	0	0	0	0	0	-	-	-	-
Cc1ccsc1/C=N/N=C1\C(=O)Nc2ccccc21	0	0	0	0	91	0	36	0	93	0
C/C(=N\Nc1cccc([N+](=O)[O-])c1)c1ccccc1O	0	0	0	0	76	0	0	0	0	0
CCc1cccc(NC(=O)C2CCCN2S(=O)(=O)c2cccc3cccnc23)c1 (stereo not drawn)	87	0	0	0	89	0	50	0	85	0
O=P(Cc1cccc2ccccc12)(c1ccccc1)c1ccccc1	-	-	0	0	-	0	-	-	-	-
COc1ccccc1-c1ccc2c(c1)[C@@H]1C[C@H]3[C@@H](CN1CC2)[C@H](C)ON3C	-	-	0	0	-	0	-	-	-	-
Cc1ccc(NC(=O)C(c2ccccc2)N2CCN(CC(=O)NC3CC3)CC2)cc1 (stereo not drawn)	0	0	0	0	0	0	-	-	-	-
O=C(Nc1ccc2nc([C@@H]3O[C@H](CO)[C@@H](O)[C@H](O)[C@H]3O)[nH]c2c1)NC(c1ccccc1)c1ccccc1	-	-	0	0	-	0	-	-	-	-
CCNc1nc2c(c(=O)[nH]c(=O)n2C)n1CCCc1ccccc1	0	0	0	0	0	0	0	0	-	-
CC1(C(=O)Nc2ccc3c(c2)OCCO3)CCC(=O)N1CCc1c[nH]c2ccccc12 (stereo not drawn)	-	-	0	0	-	0	-	-	-	-
CCNc1oc(-c2cccc3ccccc23)nc1C#N	55	0	0	0	89	0	39	0	78	0
C#CCN1C[C@@]2(O)CC[C@@H](O)[C@@H](OC)[C@@H]2[C@@]1(C)[C@H](O)CC=C(C)C	-	-	0	0	-	0	-	-	-	-
CCC(CC)c1nn2c(N)c(/C=C3\C=Nc4ccccc43)c(=O)nc2s1	0	0	0	0	0	0	-	-	-	-
O=C(NN1C(=O)/C(=C/c2ccc(O)cc2)SC1=S)c1ccccc1O	0	0	0	0	0	0	0	0	-	-
CCOc1ccc(-c2nc(CSCC(=O)NC3CCN(Cc4ccccc4)CC3)c(C)o2)cc1	-	-	0	0	-	0	-	-	-	-
COc1cc(/C=N/NC(=O)c2cc(-c3cccc(Br)c3)nc3ccccc23)cc(OC)c1O	0	0	0	0	67	0	29	0	78	0
CCn1c(C)csc1=NC(=O)c1ccccc1O	54	0	0	0	95	0	42	0	90	0
CS(=O)(=O)c1ccc(C(=O)Nc2cccc(-c3nc4ccccc4[nH]3)c2)cc1	0	0	0	0	72	0	0	0	63	0
COc1ccccc1CNC(=O)CN1C(=O)N(C)C2(CCCCC2)C1=O	0	0	0	0	0	0	-	-	-	-
OCCn1c(SCCOc2ccccc2F)nc2ccccc21	52	0	0	0	105	0	0	0	0	0
O=C(NC(Cc1c[nH]c2ccccc12)C(=O)N/N=C/c1ccc(Cl)cc1)c1cccs1 (stereo not drawn)	48	0	0	0	98	0	64	0	81	0
Cc1ccc(/C=N/NC(=O)c2nnn(-c3nonc3N)c2CN(C)c2ccccc2)s1	0	0	0	0	79	0	0	0	86	0
SMILES	OX1R antag-1	CHO parental Ca	GalR3 antagonist	TAAR1 antag	OX1R antag-2	TAAR1 agonist	OX1R Fluo8 conf	CHO Ca triplic	OX1R HTRF confirm	CHO-K1 HTRF
O=C(CSc1nc2ncccc2[nH]1)Nc1ccccc1-c1ccccc1	0	0	0	0	72	0	31	0	72	0
COc1ccc(/C=N/NC(=O)c2c(-c3ccccc3)noc2C)cc1	0	0	0	0	0	0	-	-	-	-
COc1ccc2[nH]cc(/C=C/C(=O)c3ccccc3)c2c1	0	0	0	0	59	0	0	0	0	0
COc1ccc(Cl)c(-c2cc(C(=O)NCc3ccco3)[nH]n2)c1	-	-	0	0	-	0	-	-	-	-
COCCCNC(=O)CCC(=O)NNc1nc2ccccc2c2nc(-c3ccccc3)nn12	0	0	0	0	95	0	29	0	82	0
CCN(c1ccccc1)S(=O)(=O)c1ccc(Cl)c(NC(=O)CNC(C)c2ccccc2)c1 (stereo not drawn)	50	0	0	0	28	0	0	37	0	0
C/C(=N\NC(=O)c1nnn(-c2nonc2N)c1CN(C)c1ccccc1)c1cccs1	0	0	0	0	53	0	0	0	79	0
Cc1ccc(-c2csc3nnc(SCC(=O)Nc4nsc(-c5ccccc5)n4)n23)cc1	68	0	0	0	82	0	48	0	91	0
COc1ccc(N(CC(=O)NCCc2cccc(C)c2)S(=O)(=O)c2c(C)noc2C)cc1	81	0	-	-	103	-	68	0	91	0
C/C(Cn1nnc([N+](=O)[O-])n1)=N\NC(=O)c1cccc(Cl)c1	0	0	0	0	0	0	-	-	-	-
COc1ccc(C(=O)C(=O)N2CCN(C(=O)c3cc(C(F)(F)F)cc(C(F)(F)F)c3)CC2)cc1OC	-	-	0	0	-	0	-	-	-	-
O=S(=O)(Nc1ccc(F)cc1)c1ccc(NS(=O)(=O)c2cccs2)cc1	0	0	0	0	0	0	-	-	-	-
COc1ccccc1OCC(=O)c1[nH]c(C)c(C(C)=O)c1C	0	0	0	0	82	0	30	26	0	27
